Rows were chosen to be rich in hits. Some 4.6% of all compounds tested hit in one or more screens of this group.
CHO parental Ca: signal in parental CHO cells, OX1R antagonist counter-screen | parental CHO-K1, ATP-induced calcium, Fluo-8 fluorescence | inhibition, % at 5.6 µM | actives 0.63% (n = 330,000) | AID 463079;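 active = inhibition above that plate's mean sample inhibition plus 3 SD, cut at about 26% in these data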;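 also: 0% = ATP-challenged DMSO wells and 100% = DMSO wells without ATP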
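material = parental CHO cells | also added = ATP as calcium-mobilizing challenge | dosing = single point at 5.6 µM | detection = intracellular calcium via Fluo-8 no-wash fluorescent dye | read-out = % inhibition | benchmarks = low control ATP plus DMSO, high control DMSO only | repeats = one well per compound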
TAAR1 agonist: agonists of human TAAR1; Q96RJ0; actives 0.99% (n = 360,000); activation, % at 3 µM; CHO RD-HGA16 TAAR1, Fluo-8 calcium fluorescence; vehicle wells 0%, saturating PEA agonist 100%; AID 624467;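 active = activation above the mean activation of all test compounds in the run plus 3 SD, cut at about 38% in these data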
Target sequence (Q96RJ0 whole entry, looked up): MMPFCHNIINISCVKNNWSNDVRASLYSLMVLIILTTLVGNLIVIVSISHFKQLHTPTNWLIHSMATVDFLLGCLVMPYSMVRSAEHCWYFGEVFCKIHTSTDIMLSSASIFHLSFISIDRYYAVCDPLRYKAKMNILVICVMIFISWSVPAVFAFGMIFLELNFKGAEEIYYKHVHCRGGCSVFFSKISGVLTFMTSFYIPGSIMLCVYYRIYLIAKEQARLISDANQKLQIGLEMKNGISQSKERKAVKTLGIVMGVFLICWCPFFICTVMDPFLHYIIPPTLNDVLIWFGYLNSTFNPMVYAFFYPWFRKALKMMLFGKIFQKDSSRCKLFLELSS
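Repeats: no replicates (n 1) | Material: CHO-derived RD-HGA16 cells with stable Gα16 and human TAAR1 | Technique: Kinetic Fluo-8 calcium fluorescence | Schedule: 17-24 h seeding, 75 min 37 °C dye, 30 min RT | Evaluation: % activation from peak over basal fluorescence ratio, DMSO-to-PEA scaled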
GPR7 antagonist: human neuropeptides B/W receptor 1 antagonism | P48145 | GPR7-expressing cells, fluorescence antagonist assay | inhibition, % at 4.4 µM | actives 1.1% (n = 290,000) | AID 1861; in the data active = inhibition above about 16%, passing the limit was not always enough;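 also: cells stimulated with the agonist NPW; 0% = agonist with vehicle and 100% = vehicle without agonist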
Target sequence (P48145 whole entry, looked up): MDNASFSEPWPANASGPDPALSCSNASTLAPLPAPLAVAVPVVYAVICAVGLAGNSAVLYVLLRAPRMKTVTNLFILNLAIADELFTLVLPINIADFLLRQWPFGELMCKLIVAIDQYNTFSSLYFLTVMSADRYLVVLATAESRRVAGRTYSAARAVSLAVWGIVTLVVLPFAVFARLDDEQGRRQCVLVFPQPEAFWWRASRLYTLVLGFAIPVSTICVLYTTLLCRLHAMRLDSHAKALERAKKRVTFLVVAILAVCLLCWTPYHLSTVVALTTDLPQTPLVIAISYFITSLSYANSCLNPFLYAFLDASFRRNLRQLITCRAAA
OX1R antag-1: human HCRTR1 antagonism; O43613; CHO/OX1R cells, Fluo-8 calcium fluorescence, orexin A; inhibition, % at 5 µM; actives 0.43% (n = 330,000); AID 434989;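 active = inhibition above its plate's threshold, mean inhibition of all tested compounds on the plate plus 3 SD, cut at about 37% in these data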;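 also: 0% = orexin A challenge wells and 100% = SB-334867-A antagonist wells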
TAAR1 antagonist: human TAAR1 antagonism; CHO RD-HGA16 TAAR1, Fluo-8 calcium fluorescence, antagonist; actives 1.5% (n = 360,000); Q96RJ0; inhibition, % at 3 µM;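 active = inhibition above a per-plate cutoff, the mean inhibition of test compounds on that plate plus 3 SD, cut at about 49% in these data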;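 also: 0% = DMSO plus EC80 beta-PEA response and 100% = DMSO alone without agonist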
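Test system: CHO RD-HGA16 cells bearing hTAAR1 | Reagent: β-PEA, EC80 | Compound dosing: 3 µM, single point | Schedule: Dye loading 75 min at 37 °C, then 30 min room temperature | Signal: Calcium fluorescence with Fluo-8 | Evaluation: Percent inhibition of PEA-evoked calcium signal, max/basal emission ratio | Control set: DMSO-only wells and EC80 β-PEA-stimulated wells | Repeats: Singlicate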
OX1R antag-2: antagonists of human orexin 1 receptor (OX1R). OX1R-expressing cells, FRET antagonist read-out. inhibition, % at 6.6 µM. actives 1.8% (n = 330,000). O43613; in the data active = inhibition mostly above about 38%, no sharp cut-off; inactive = mostly below about 40%;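 also: 0% = agonist challenge alone and 100% = reference antagonist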
GPR7 antag cf: human GPR7 antagonism, confirmation assay. AID 1952. GPR7-expressing cells, calcium fluorescence antagonist mode. shares compounds with GPR7 antagonist. actives 52% (n = 2,400). inhibition, % at 4.4 µM; in the data active = inhibition above about 24%;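 also: stimulated with the GPR7 agonist NPW; 0% = agonist plus vehicle and 100% = vehicle alone without agonist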
MCHR1 antagonist: antagonizes human MCHR1, a GPR7 antagonist counter-screen; shares compounds with GPR7 antagonist; MCHR1-expressing cells, fluorescence antagonist assay; inhibition, % at 4.4 µM; actives 62% (n = 2,400); AID 2148;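 also: 0% = vehicle with agonist and 100% = vehicle without agonist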
nonsel antag count: counter-screen for TAAR1 antagonists: nonselective antagonists | inhibition, % at 3 µM | actives 77% (n = 2,400) | shares compounds with TAAR1 antagonist | counterscreen cell line, calcium fluorescence, antagonist mode;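 also: CHO-Ga16 host cells stimulated with ATP at an EC80 level; 0% = agonist EC80 plus vehicle and 100% = vehicle without agonist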
TAAR1 ant conf: human TAAR1 antagonism, confirmed; actives 40% (n = 2,400); TAAR1-expressing cells, fluorescence antagonist read-out; inhibition, % at 3 µM; AID 651785; shares compounds with TAAR1 antagonist; in the data active = inhibition above about 49%;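 also: CHO-Ga16 host cells challenged with agonist PEA near its EC80; 0% = agonist at EC80 plus vehicle and 100% = vehicle with no agonist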
Ga16 ag counter-1: nonselective Ga16 agonism, counter-screen | shares compounds with TAAR1 antagonist | Ga16-expressing cells, calcium fluorescence, agonist counterscreen | activation, % at 3 µM | actives 18% (n = 2,400) | AID 651953; in the data active = activation above about 12%;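 also: 0% = vehicle wells and 100% = saturating stimulus response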
TAAR1 ag count: activates human TAAR1 in antagonist counter-screen. shares compounds with TAAR1 antagonist. hTAAR1 cell line, fluorescence activation, agonist mode. activation, % at 3 µM. actives 2% (n = 2,400). AID 651955; in the data active = activation above about 37%;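 also: CHO cells stably expressing TAAR1 with calcium dye readout; 0% = DMSO vehicle and 100% = full agonist response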
TAAR1 ag conf: human TAAR1 agonism, confirmed; shares compounds with TAAR1 agonist; CHO RD-HGA16 TAAR1, Fluo-8 calcium fluorescence; scaled: DMSO 0%, maximal phenethylamine 100%; activation, % at 3 µM; AID 651783; actives 82% (n = 2,400);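 active = activation above a cutoff set at the run's mean compound activation plus 3 SD, cut at about 39% in these data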
Ga16 ag counter-2: nonselective agonist in parental cells, TAAR1 agonist counter-screen; actives 50% (n = 2,400); CHO-Ga16 parental, Fluo-8 calcium fluorescence; normalized to maximal ATP response, DMSO zero; activation, % at 3 µM; shares compounds with TAAR1 agonist; AID 651787;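 active = activation above the run cutoff, the mean activation over all tested wells plus 3 SD, cut at about 12% in these data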;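 also: 0% = DMSO wells and 100% = maximal ATP response on the peak over basal ratio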
TAAR1 desens: human TAAR1 agonist that also desensitizes the receptor. CHO RD-HGA16 hTAAR1, Fluo-8 calcium, beta-PEA response inhibition. inhibition, % at 3 µM. AID 651951. shares compounds with TAAR1 agonist. actives 46% (n = 2,400);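 active = inhibition above the run cutoff, the mean inhibition of all test compounds plus 3 SD, cut at about 49% in these data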;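 also: beta-PEA stimulus applied at its EC80; loss of beta-PEA calcium signal after compound pretreatment read as receptor desensitization; 0% = DMSO with beta-PEA at EC80 and 100% = DMSO alone without agonist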
Ga16 antag count: nonselective Ga16 antagonist in TAAR1 agonist counter-screen. inhibition, % at 3 µM. shares compounds with TAAR1 agonist. actives 39% (n = 2,400). CHO-Ga16 ATP-induced calcium, Fluo-8 fluorescence;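 active = inhibition above the plate's mean compound inhibition plus 3 SD, computed per plate, cut at about 22% in these data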;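 also: 0% = EC80 ATP with DMSO and 100% = DMSO wells without ATP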
* marks the source's active call; other numbers are inactive results; x = not tested or not shown. Rule as the data show it, unless noted: active = inhibition above about 22%; inactive = the rest.

SMILES	CHO parental Ca	TAAR1 agonist	GPR7 antagonist	OX1R antag-1	TAAR1 antagonist	OX1R antag-2	GPR7 antag cf	MCHR1 antagonist	TAAR1 ag conf	Ga16 ag counter-2	TAAR1 desens	Ga16 antag count	others
COC(=O)c1ccc2nc(-c3ccc(F)cc3)c(Cc3ccsc3)n2c1	x	-1	x	x	14	x	x	x	x	x	x	x
CC1(c2ccc(OC(F)F)cc2)NC(=O)N(CC(=O)Nc2ccccc2)C1=O (configuration not stated)	49*	148*	89*	52*	99*	1	85*	84*	139*	92*	101*	73*
O=C(COc1c(F)c(F)c(C(F)(F)F)c(F)c1F)Nc1ccc(N2CCOCC2)c(Cl)c1	17	22	8	0	12	-1	x	x	x	x	x	x
COc1ccc(C(=O)/C=C2/C(=O)Nc3ccccc32)c(OC)c1	7	13	15	2	19	11	x	x	x	x	x	x
CC(C)[C@H](NS(=O)(=O)c1ccc(F)cc1F)C(=O)N1CCC[C@H]1C(=O)NCc1ccccc1	x	1	x	x	-24	x	x	x	x	x	x	x
CCOC(=O)c1ccc(NC(=O)COc2ccccc2CNCCc2ccccc2)cc1	-2	81*	31*	-4	36	7	47*	73*	111*	23*	85*	27*
COc1cccc(NC(=O)c2nnn(Cc3ccc(Br)cc3F)c2N)c1	21	59*	24*	33	53*	3	53*	53*	76*	32*	59*	36*
CN1C(=O)/C(=C\c2ccc(N(C)C)cc2)OC1=S	x	100*	44*	x	62*	x	44*	52*	87*	116*	58*	68*
CC(=O)Nc1ccc(/C=N/N2C(=O)NC(C)(c3ccc(OC(F)F)cc3)C2=O)cc1 (configuration not stated)	36*	140*	39*	53*	97*	-10	98*	99*	138*	105*	104*	93*
Cn1c2ccccc2c(=O)c2ccc(C#Cc3ccc(N)cc3)cc21	0	4	-4	0	38	31	x	x	x	x	x	x
CN1CCN(c2ccc(S(=O)(=O)N3CCCCC3)cc2NC(=O)Cc2ccc(Cl)cc2)CC1	5	57*	25*	-5	24	8	50*	54*	36	28*	23	22*
O=C(Nc1ccc2c(c1)CCCN2C(=O)c1cccs1)c1c(F)cccc1Cl	-8	1	26*	-18	59*	14	16	41*	x	x	x	x	nonsel antag count=22*;TAAR1 ant conf=43;Ga16 ag counter-1=8;TAAR1 ag count=13
Cc1c(O)ccc2c(-c3ccccc3)cc(=O)oc12	16	7	0	-9	32	11	x	x	x	x	x	x
COC(=O)C(/C=N/OCc1ccc([N+](=O)[O-])cc1)NC(=O)c1cccc(Cl)c1 (configuration not stated)	11	95*	38*	18	88*	17	65*	50*	94*	51*	78*	41*
Nc1ccn([C@@H]2O[C@H](C(=O)N3CCN(C(=O)N4CCCCC4)CC3)[C@@H](O)[C@H]2O)c(=O)n1	x	1	x	x	-6	x	x	x	x	x	x	x
Nn1c(SCc2ccccc2)nc2c(cnn2-c2ccccc2)c1=O	4	5	0	-21	-14	13	x	x	x	x	x	x
CC1(c2ccc(OC(F)F)cc2)NC(=O)N(CC(=O)Nc2ccc3c(c2)OCO3)C1=O (configuration not stated)	40*	110*	78*	38	51*	-2	83*	82*	107*	73*	87*	62*
O=C(NCc1ccco1)c1cc(-c2ccccc2)nc2ccccc12	-25	8	-1	-30	47	42	x	x	x	x	x	x
CCCCOc1ccc(Br)cc1/C(C)=N/NC1=NCCN1	7	58*	24*	-26	8	12	36*	60*	66*	10	27	7
N#Cc1ccc(S(=O)(=O)N2CCCCC2c2cc(C(=O)NCc3cccnc3)no2)cc1 (configuration not stated)	x	0	x	x	-2	x	x	x	x	x	x	x
Cc1ccc(-n2c(SCC(N)=O)nnc2-c2ccc(S(=O)(=O)N3CCCCC3)cc2)c(C)c1	-2	38*	35*	-15	13	10	45*	18	29	16*	32	34*
COc1ccccc1N1CN(CCc2ccccc2)CNC1=S	-19	83*	30*	-5	57*	17	5	-2	101*	5	84*	1
CCc1ccc(NC(=O)C(CC)c2ccccc2)cc1 (configuration not stated)	39*	71*	31*	24	37	14	58*	60*	67*	38*	65*	39*
CC(C)(C)C(=O)Nc1ccc(Sc2ccc([N+](=O)[O-])cc2)cc1	10	6	25*	24	91*	26	23	69*	x	x	x	x	nonsel antag count=49*;TAAR1 ant conf=60*;Ga16 ag counter-1=8;TAAR1 ag count=2

Compound activity as filed in PubChem BioAssay.
